In ChEMBL document CHEMBL3351942, “Rexinoids isolated from Sophora tonkinensis with a gene expression profile distinct from the synthetic rexinoid bexarotene” (J Nat Prod, 2014) one finds Activity data, which are given here for 1 molecule.

SMILES strings stand for the structures. Calls of active or inactive are those of the source. No cut-off for these calls is given here.

The species named for assay [1] is Homo sapiens. Description: Activation of PPARgamma/RXR heterodimer in human hepatoma cells assessed as potentiation of rosiglitazone-induced increase in ANGPTL4 mRNA level at 10 uM by quantitative RT-PCR analysis. Format: cell-based. In short, it runs like this: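 HLE human hepatoma cells (DMEM, 10% FBS, 37 °C, 5% CO2) treated with or without rosiglitazone; ANGPTL4 mRNA by SYBR green qRT-PCR, β-actin-normalized delta-delta Ct, fold vs vehicle; means ± SD of three determinants, representative of three experiments.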

Assay [2] is described as follows: Activation of LXR in mouse C2C12 cells assessed as induction of SREBP1 mRNA expression at 10 uM after 24 hrs in presence of T0901317 by quantitative RT-PCR analysis. The assay is classed as cell-based. In short, it runs like this:
(§1)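 C2C12 myoblasts grown in DMEM/10% FBS, differentiated at confluence in 2% horse serum, medium changed every other day for 5 days; myotubes treated 24 h with or without T0901317 (1 μM). Total RNA, DNase-treated, oligo(dT) RT from 0.5 μg, SYBR green qPCR; normalized to β-actin (delta-delta Ct), fold over vehicle; mean ± SD of four determinants, one of two experiments.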

Assay [3] deals with RAW264.7. Description: Activation of RXR/LXR heterodimer in mouse RAW264.7 cells assessed as increase in ABCA1 protein level at 10 uM after 24 hrs by Western blotting analysis. Format: cell-based. For orientation: In western blotting, separated proteins are transferred to a membrane and probed.
The nature of assay [4]: Activation of LXR in mouse C2C12 cells assessed as induction of ApoD mRNA expression at 10 uM after 24 hrs by quantitative RT-PCR analysis. Format: cell-based. In short, it runs like this:
as §1

The nature of assay [5]: Activation of LXR in mouse C2C12 cells assessed as induction of FAS mRNA expression at 10 uM after 24 hrs by quantitative RT-PCR analysis. Format: cell-based. In short, it runs like this:
as §1

Assay [6] concerns C2C12. Description: Induction of HMOX-1 mRNA level in mouse C2C12 cells at 10 uM after 24 hrs by quantitative RT-PCR analysis. Format: functional, cell-based. In short, it runs like this: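 C2C12 myoblasts were differentiated in 2% horse serum, with medium changed every other day for 5 days. The myotubes were then exposed to compound at 10 μM for 24 h. mRNA was measured by SYBR green qRT-PCR from 0.5 μg total RNA, normalized to β-actin (ΔΔCt), and expressed as fold of vehicle. Four determinants, representative of two experiments.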

The target in assay [7] is T1, Retinoic acid receptor RXR-gamma (Homo sapiens) (UniProt P48443).
T1 sequence (whole entry): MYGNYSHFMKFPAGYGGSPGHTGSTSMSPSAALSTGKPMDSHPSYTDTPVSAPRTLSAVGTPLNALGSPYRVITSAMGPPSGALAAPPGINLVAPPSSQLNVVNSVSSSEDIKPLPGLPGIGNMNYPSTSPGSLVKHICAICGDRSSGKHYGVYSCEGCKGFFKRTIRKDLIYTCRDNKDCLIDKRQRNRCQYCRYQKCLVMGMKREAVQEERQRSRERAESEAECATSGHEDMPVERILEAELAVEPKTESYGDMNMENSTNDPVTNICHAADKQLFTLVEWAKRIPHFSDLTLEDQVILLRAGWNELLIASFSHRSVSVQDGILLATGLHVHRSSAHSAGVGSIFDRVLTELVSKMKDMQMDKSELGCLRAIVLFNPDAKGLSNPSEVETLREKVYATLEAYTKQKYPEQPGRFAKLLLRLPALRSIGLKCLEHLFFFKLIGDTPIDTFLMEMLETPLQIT
The assay can be described thus: Binding affinity to RXRgamma (unknown origin) by receptor-SRC1 cofactor complex formation assay. In outline: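 Ligand-dependent binding of RXR isotype to coactivator SRC-1 in an NR cofactor kit, detected with HRP-conjugated anti-RXR antibody at OD450. The full agonist CD3254 defined 100% and vehicle 0%. Efficacy was taken as maximum B/Bmax% and potency as EC50.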

The target of assay [8] is T2, Peroxisome proliferator-activated receptor delta (Mus musculus) (UniProt P35396).
T2 sequence (whole entry): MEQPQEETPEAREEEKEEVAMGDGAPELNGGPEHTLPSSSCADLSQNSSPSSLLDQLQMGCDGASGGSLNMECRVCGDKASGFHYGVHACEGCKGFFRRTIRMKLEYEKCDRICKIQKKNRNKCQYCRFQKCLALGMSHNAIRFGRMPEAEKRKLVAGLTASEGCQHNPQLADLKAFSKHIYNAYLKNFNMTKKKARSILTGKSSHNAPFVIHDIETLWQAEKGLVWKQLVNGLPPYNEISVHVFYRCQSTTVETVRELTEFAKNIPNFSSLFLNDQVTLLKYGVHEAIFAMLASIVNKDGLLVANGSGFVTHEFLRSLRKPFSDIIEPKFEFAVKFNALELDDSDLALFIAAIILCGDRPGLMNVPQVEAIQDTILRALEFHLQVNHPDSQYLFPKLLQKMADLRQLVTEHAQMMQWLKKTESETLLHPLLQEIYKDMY
The assay can be described thus: Activation of PPARdelta in mouse C2C12 cells assessed as induction of FABP3 mRNA expression at 10 uM after 24 hrs by quantitative RT-PCR analysis. Format: cell-based. In outline:
(§2)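 Differentiated C2C12 myotubes (2% horse serum, 5 days) exposed 24 h with or without PPARδ agonist GW501516 (1 μM). mRNA quantified by SYBR green real-time RT-PCR, normalized to β-actin by delta-delta Ct, and expressed as fold induction vs vehicle; means ± SD of four determinants from one of two independent experiments; one-way ANOVA with Bonferroni.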

Assay [9] deals with T2, Peroxisome proliferator-activated receptor delta (Mus musculus). Description: Activation of PPARdelta in mouse C2C12 cells assessed as induction of ANGPTL4 mRNA expression at 10 uM after 24 hrs by quantitative RT-PCR analysis. Format: cell-based. In outline:
as §2

For assay [10], the system named is RAW264.7. The assay can be described thus: Activation of RXR/LXR heterodimer in mouse RAW264.7 cells assessed as increase in ABCA1 protein level at 10 uM after 24 hrs in presence of T0901317 by Western blotting analysis. Format: cell-based.

In the case of `CC(C)=CCc1cc([C@@H]2CC(=O)c3ccc(O)c(CC=C(C)C)c3O2)cc2c1OC(C(C)(C)O)C2` (stereo not given in full), the result in [1], in assay [3], in [4], in assay [6], in assay [8] and in assay [9] was Active. Also, the outcome in assay [10] was Active. Moreover, the result in assay [2], in [5] and in assay [7] was inactive.
